What was measured:
Assay type in all cases: functional, organism-based
[1] = system: Staphylococcus aureus; experiment: Antibacterial activity against methicillin-resistant Staphylococcus aureus ATCC 33591 by CLSI method
In short: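 Methicillin-resistant S. aureus ATCC 33591 tested by a modified CLSI (formerly NCCLS) susceptibility method. Ciprofloxacin was included as the control drug in each assay.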

[2] = system: Leishmania donovani; experiment: Antileishmanial activity against Leishmania donovani promastigotes after 72 hrs by alamar blue assay
In short: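 L. donovani promastigote culture at 2 × 10^6 cells/mL was exposed to diluted compound in microplate wells and incubated at 26 °C for 72 h. Promastigote growth was read by Alamar blue. Pentamidine and amphotericin B were the reference drugs.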

[3] = system: Staphylococcus aureus; experiment: Antibacterial activity against Staphylococcus aureus ATCC 29213 by CLSI method
[4] = system: Cryptococcus neoformans; experiment: Antifungal activity against Cryptococcus neoformans ATCC 90113 by M27A2 method

Compound | IC50 [1] | MIC [1] | IC50 [2] | IC90 [2] | IC50 [3] | MIC [3] | IC50 [4] | MIC [4]
CC1=CCC[C@@H]2[C@@](C)(CC/C(C)=C/C[n+]3cn(C)c4nc[nH]/c(=N/O)c43)[C@H](C)CC[C@@]12C [AGELOXIME B] | 9.2 mg/L | 20 mg/L | 28.5 mg/L | 33.2 mg/L | 7.21 mg/L | 10 mg/L | 4.96 mg/L | 10 mg/L
C=C1CC[C@@H]2C(C)(C)CCC[C@@]2(C)[C@@H]1CC/C(C)=C/C[n+]1cn(C)c2nc[nH]/c(=N\O)c21 |  |  | 29.3 mg/L | 34 mg/L |  |  | 5.94 mg/L | 10 mg/L

From ChEMBL document CHEMBL2034895, “Antimicrobial metabolites from the Paracel Islands sponge Agelas mauritiana” (J Nat Prod, 2012)
